Data from ChEMBL document CHEMBL1933039, “6-alkylsalicylates are selective Tip60 inhibitors and target the acetyl-CoA binding site” (Eur J Med Chem, 2012).
Calls of active or inactive are those of the source. The rule behind the calls is not given here.

What was measured:
[1] = target: Histone acetyltransferase KAT5 (Rattus norvegicus) (UniProt Q99MK2); experiment: Inhibition of Tip60-mediated histone H3 acetylation in rat brain extracts at 30 uM after 15 mins by ELISA; type: tissue-based
Outline: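 Rat brain-region nuclear extracts (Dignam method) at 40 µg/mL final protein. Inhibitor at 30 µM. Histone peptide immobilized via streptavidin, 15 min reaction in HEPES pH 7.4 buffer, anti-acetyl-lysine ELISA. Triplicates for each of two animals. Blank values subtracted.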

[2] = target: Histone acetyltransferase KAT5 (Homo sapiens) (UniProt Q92993); experiment: Inhibition of His-tagged human recombinant Tip60 expressed in Escherichia coli BL21(DE3) cells using [14C][…] and histone H4 as substrate at 200 uM after 5 mins by scintillation counting
Outline: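 Single-point screen at 200 µM inhibitor: 100 nM Tip60, 10 µM [14C]Ac-CoA, 100 µM H4-20 peptide in 50 mM HEPES pH 8.0, 0.1 mM EDTA, BSA, 1 mM DTT, 0.1% Triton X-100, 2% DMSO. Components equilibrated 5 min at 30 °C before enzyme start. Products spotted on P81 paper, washed with bicarbonate, counted by scintillation. No-enzyme background subtracted.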

[3] = target: Histone acetyltransferase KAT2B (Homo sapiens) (UniProt Q92831); experiment: Inhibition of human recombinant His-tagged PCAF HAT domain expressed in Escherichia coli BL21(DE3) cells using [14C][…] and histone H3 as substrate at 200 uM after 5 mins by scintillation counting
[4] = target: Histone acetyltransferase KAT5 (Homo sapiens) (UniProt Q92993); experiment: Inhibition of Tip60-mediated histone H4 acetylation in human HeLa nuclear extracts at 200 uM after 15 mins by ELISA
Outline: (§1)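 HeLa nuclear extract (Dignam method) at 2.5 µg/mL final protein as enzyme source. Biotinylated H3 (aa 1–21) or H4 (aa 2–24) peptide immobilized on streptavidin. Reaction run 15 min in 50 mM HEPES pH 7.4, 0.01% Triton X-100, 0.1 mM EDTA, BSA, 1 mM DTT. Anti-acetyl-lysine ELISA readout. Triplicates, normalized to no-inhibitor and no-enzyme controls.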

[5] = target: Histone acetyltransferase p300 (Homo sapiens) (UniProt Q09472); experiment: Inhibition of human recombinant His-tagged p300 HAT domain expressed in Escherichia coli BL21(DE3) cells using [14C][…] and histone H4 as substrate at >200 uM after 5 mins by scintillation counting
[6] = target: Histone acetyltransferase KAT5 (Homo sapiens) (UniProt Q92993)
[7] = target: Histone acetyltransferase KAT2B (Homo sapiens) (UniProt Q92831); experiment: Inhibition of human recombinant His-tagged PCAF HAT domain expressed in Escherichia coli BL21(DE3) cells using [14C][…] and histone H3 as substrate at >200 uM after 3.5 mins by scintillation counting
[8] = target: Histone acetyltransferase KAT5 (Homo sapiens) (UniProt Q92993); experiment: Inhibition of Tip60-mediated histone H3 acetylation in human HeLa nuclear extracts at 50 uM after 15 mins by ELISA; outline: as §1
[9] = target: T1, Histone acetyltransferase KAT8 (Homo sapiens, UniProt Q9H7Z6); experiment: Inhibition of human MOF expressed in Escherichia coli BL21(DE3) cells using [14C]AC-CoA and histone H4 as substrate after 5 mins by scintillation counting
T1 sequence (Q9H7Z6 whole entry): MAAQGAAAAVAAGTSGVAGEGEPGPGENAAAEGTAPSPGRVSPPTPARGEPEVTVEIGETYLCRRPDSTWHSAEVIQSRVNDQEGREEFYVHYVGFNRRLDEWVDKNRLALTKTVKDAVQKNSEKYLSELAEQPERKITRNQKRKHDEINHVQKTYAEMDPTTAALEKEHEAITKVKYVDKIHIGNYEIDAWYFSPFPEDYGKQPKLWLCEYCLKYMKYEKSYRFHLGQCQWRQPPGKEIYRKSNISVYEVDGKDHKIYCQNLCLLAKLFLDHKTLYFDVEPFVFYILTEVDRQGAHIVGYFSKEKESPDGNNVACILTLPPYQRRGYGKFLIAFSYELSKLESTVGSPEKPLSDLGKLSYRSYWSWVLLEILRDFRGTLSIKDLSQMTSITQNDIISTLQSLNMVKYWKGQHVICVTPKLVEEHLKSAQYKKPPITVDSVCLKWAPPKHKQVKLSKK

[10] = target: Histone acetyltransferase p300 (Homo sapiens) (UniProt Q09472); experiment: Inhibition of human recombinant His-tagged p300 HAT domain expressed in Escherichia coli BL21(DE3) cells using [14C][…] and histone H4 as substrate at 200 uM after 5 mins by scintillation counting
Outline: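 Single-point screen at 200 µM inhibitor: 5 nM p300, 10 µM [14C]Ac-CoA, 100 µM H4-20 peptide in 50 mM HEPES pH 8.0, EDTA, BSA, DTT, Triton X-100, 2% DMSO, 30 °C. Enzyme-initiated after 5 min equilibration. Radioactivity on P81 paper counted. No-enzyme background subtracted.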

[11] = target: Histone acetyltransferase KAT5 (Homo sapiens) (UniProt Q92993); experiment: Inhibition of Tip60-mediated histone H3 acetylation in human HeLa nuclear extracts at 200 uM after 15 mins by ELISA; outline: as §1
[12] = target: Histone acetyltransferase KAT5 (Rattus norvegicus) (UniProt Q99MK2); experiment: Inhibition of Tip60-mediated histone H3 acetylation in rat brain extracts at 30 uM after 15 mins by ELISA
[13] = target: Histone acetyltransferase KAT5 (Homo sapiens) (UniProt Q92993); remark: listed apart in the source
[14] = target: Histone acetyltransferase KAT5 (Homo sapiens) (UniProt Q92993); experiment: Inhibition of Tip60-mediated histone H4 acetylation in human HeLa nuclear extracts at 50 uM after 15 mins by ELISA; outline: as §1

Chain of Histone acetyltransferase KAT5 (Homo sapiens) (Q92993 whole entry, looked up, the tested form may be a part): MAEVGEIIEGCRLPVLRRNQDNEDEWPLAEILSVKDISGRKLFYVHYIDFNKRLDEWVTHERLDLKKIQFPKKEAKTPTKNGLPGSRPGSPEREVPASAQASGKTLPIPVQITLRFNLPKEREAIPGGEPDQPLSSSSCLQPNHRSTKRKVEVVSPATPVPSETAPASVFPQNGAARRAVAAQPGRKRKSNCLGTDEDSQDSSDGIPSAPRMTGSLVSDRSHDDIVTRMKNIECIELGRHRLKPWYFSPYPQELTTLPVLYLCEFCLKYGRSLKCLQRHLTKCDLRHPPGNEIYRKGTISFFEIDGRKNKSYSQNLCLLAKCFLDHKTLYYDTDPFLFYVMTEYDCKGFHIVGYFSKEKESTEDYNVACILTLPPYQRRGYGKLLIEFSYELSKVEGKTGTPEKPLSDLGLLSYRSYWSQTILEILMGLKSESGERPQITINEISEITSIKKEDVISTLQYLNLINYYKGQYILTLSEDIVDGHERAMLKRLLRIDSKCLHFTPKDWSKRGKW
Chain of Histone acetyltransferase p300 (Homo sapiens) (Q09472 whole entry, the tested form may be a part): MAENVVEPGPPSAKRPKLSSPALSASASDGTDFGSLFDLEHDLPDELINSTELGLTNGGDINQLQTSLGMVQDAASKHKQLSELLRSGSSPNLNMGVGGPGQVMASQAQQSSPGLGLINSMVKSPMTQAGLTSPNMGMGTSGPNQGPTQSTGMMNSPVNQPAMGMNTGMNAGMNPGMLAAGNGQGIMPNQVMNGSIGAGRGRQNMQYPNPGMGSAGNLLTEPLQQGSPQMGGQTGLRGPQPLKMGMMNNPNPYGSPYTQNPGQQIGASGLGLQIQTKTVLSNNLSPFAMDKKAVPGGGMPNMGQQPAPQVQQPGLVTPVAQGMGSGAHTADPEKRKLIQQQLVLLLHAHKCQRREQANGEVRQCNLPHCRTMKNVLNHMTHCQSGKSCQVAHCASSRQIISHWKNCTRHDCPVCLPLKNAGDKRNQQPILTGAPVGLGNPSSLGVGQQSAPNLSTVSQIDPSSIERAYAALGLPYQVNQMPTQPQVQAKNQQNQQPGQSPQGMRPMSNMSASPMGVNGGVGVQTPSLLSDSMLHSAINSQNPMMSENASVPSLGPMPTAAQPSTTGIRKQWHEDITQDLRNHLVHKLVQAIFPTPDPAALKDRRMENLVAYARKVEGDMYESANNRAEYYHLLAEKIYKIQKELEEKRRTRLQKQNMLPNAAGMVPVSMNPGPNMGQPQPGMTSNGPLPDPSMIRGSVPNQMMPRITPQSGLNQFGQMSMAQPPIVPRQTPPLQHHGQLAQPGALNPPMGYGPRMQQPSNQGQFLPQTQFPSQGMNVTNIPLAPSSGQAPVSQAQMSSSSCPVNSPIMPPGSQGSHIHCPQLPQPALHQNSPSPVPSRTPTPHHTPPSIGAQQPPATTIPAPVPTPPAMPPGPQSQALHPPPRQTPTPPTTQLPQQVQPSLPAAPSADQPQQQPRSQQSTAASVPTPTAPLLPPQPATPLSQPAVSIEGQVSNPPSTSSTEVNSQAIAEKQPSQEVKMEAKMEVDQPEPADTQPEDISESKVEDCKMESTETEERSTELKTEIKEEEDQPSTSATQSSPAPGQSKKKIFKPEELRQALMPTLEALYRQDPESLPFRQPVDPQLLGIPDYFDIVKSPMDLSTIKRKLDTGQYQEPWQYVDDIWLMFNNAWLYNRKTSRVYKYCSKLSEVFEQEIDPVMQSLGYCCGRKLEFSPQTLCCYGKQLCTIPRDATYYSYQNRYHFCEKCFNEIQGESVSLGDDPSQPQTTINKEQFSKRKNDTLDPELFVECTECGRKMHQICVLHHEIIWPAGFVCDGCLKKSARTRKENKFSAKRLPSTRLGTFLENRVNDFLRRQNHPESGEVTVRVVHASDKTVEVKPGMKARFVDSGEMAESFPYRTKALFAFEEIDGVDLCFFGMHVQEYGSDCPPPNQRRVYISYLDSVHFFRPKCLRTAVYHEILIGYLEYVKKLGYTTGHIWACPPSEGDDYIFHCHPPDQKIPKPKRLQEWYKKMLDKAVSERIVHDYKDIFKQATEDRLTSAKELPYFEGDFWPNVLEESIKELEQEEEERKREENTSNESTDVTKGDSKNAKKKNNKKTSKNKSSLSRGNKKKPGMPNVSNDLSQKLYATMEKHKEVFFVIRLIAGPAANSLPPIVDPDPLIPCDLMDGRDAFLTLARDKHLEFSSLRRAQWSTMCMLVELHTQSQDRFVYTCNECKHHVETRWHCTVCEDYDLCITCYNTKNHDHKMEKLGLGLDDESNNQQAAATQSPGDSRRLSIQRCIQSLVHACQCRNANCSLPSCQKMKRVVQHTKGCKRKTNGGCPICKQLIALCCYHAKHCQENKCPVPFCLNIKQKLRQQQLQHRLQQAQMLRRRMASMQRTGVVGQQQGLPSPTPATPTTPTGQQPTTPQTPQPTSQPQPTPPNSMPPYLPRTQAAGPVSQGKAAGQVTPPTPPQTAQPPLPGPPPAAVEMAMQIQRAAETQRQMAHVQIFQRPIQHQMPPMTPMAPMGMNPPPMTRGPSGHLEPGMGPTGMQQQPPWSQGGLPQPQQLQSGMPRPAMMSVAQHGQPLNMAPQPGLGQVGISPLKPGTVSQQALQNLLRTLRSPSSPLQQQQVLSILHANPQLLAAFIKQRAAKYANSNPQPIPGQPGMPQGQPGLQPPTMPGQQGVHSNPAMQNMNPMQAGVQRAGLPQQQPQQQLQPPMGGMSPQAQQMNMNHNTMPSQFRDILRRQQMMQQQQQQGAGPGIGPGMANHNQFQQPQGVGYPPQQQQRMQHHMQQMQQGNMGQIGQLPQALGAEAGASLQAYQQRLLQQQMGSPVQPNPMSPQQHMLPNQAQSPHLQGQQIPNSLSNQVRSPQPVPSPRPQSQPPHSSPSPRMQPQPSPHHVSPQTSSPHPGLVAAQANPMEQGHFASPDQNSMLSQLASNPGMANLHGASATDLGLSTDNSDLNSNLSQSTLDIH
Chain of Histone acetyltransferase KAT5 (Rattus norvegicus) (Q99MK2 whole entry): as the sequence (Q92993 whole entry, looked up, the tested form may be a part) above, with A175S counted along it
Chain of Histone acetyltransferase KAT2B (Homo sapiens) (Q92831 whole entry, looked up, the tested form may be a part): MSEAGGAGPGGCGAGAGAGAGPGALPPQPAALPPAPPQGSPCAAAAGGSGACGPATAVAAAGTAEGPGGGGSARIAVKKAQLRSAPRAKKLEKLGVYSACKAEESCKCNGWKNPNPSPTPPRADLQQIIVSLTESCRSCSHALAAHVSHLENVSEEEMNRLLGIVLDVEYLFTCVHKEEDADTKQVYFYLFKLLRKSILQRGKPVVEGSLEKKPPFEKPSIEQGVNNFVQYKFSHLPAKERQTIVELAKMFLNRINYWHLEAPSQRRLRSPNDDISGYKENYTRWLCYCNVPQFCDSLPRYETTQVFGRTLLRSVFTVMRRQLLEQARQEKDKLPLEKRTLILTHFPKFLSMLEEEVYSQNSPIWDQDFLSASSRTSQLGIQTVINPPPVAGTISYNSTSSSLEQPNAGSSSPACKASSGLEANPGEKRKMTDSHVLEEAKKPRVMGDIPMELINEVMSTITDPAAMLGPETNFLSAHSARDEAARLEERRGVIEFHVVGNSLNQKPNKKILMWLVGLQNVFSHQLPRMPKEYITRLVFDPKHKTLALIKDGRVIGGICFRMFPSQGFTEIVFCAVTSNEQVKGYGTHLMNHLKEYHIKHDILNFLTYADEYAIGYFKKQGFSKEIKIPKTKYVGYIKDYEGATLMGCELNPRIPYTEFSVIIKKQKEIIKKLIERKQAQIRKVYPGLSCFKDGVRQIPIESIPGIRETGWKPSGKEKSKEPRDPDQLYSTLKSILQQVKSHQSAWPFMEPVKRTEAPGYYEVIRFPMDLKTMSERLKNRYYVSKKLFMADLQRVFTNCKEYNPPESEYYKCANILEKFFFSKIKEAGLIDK

With `CCCCCCCc1ccc(CCc2cccc(O)c2C(=O)O)cc1` the inhibition [1] was “Active”, the inhibition [2] was 88% and the inhibition [3] was under 35%. For the same compound, the inhibition [4] was over 50%, the inhibition [5] was 30% and the Kii [6] was 78 µM. For the same compound, the inhibition [7] was 3%, the inhibition [8] was “Active” and the IC50 [9] was 47 µM. For the same compound, the inhibition [10] was under 35%, the inhibition [11] was over 50% and the inhibition [12] was “Active”. The Kii [13] was 572 µM.

In the case of `C=CC/C=C\C/C=C\CCCCCCCc1cccc(O)c1C(=O)O`, the inhibition [1] is reported as “Active”, the inhibition [2] is reported as over 76% and the inhibition [3] is reported as under 20%. For the same compound, the inhibition [4] was over 50%, the inhibition [5] was 40% and the inhibition [8] was “Active”. The inhibition [10] was under 20%, the inhibition [11] was over 50% and the inhibition [14] was “Active”. The inhibition [12] was “Active”.

With `CCCCCCCCCCCCCCOc1ccc(CCc2cccc(O)c2C(=O)O)cc1` the inhibition [4] was over 50%, the inhibition [11] was over 50% and the inhibition [14] was “Active”.

In the case of `CCCCCCCc1ccc(CCc2cc(O)cc(O)c2C(=O)O)cc1`, the inhibition [8] is reported as “Active”.

`CCCCCCCCCCCCCC#Cc1ccccc1C(=O)OC` showed an inhibition [4] of over 50% and an inhibition [11] of over 50%.

`CCCCCOc1ccc(/C=C\c2cccc(O)c2C(=O)O)cc1` was tested, and the inhibition [4] was over 50%, the inhibition [11] was over 50% and the inhibition [14] was “Active”.

With `CCCCCOc1ccc(CCc2cccc(O)c2C(=O)O)cc1C(C)O` (stereo unspecified) the inhibition [2] was “Active”.

For `CC(C)CCCC(C)CCOc1ccc(CCc2cccc(O)c2C(=O)O)cc1` (stereo unspecified), the inhibition [2] was over 76%, the inhibition [3] was under 35% and the inhibition [4] was over 50%. For the same compound, the inhibition [8] was “Active”, the inhibition [10] was under 35% and the inhibition [11] was over 50%.

`CCCCCCCCCCc1cccc(O)c1C(=O)O` gave an inhibition [2] of over 76%, an inhibition [3] of under 35% and an inhibition [4] of over 50%. The inhibition [8] was “Active”, the inhibition [10] was under 35% and the inhibition [11] was over 50%. The inhibition [14] was “Active”.

Compound `CCCCCCCCCCCCCCCc1cc(O)cc(O)c1C(=O)O` has an inhibition [2] of over 76%, an inhibition [3] of under 35% and an inhibition [4] of over 50%. The inhibition [8] was “Active”, the inhibition [10] was under 35% and the inhibition [11] was over 50%.

Work on `CCCCCOc1ccc(CCc2cccc(O)c2C(=O)O)cc1C(C)=O` yielded an inhibition [2] of over 76%, an inhibition [3] of under 35% and an inhibition [4] of over 50%. For the same compound, the inhibition [10] was under 35% and the inhibition [11] was over 50%.

With `CCCCCCCOc1ccc(CCc2cccc(O)c2C(=O)O)cc1C(C)=O` the inhibition [4] was over 50%, the inhibition [8] was “Active” and the inhibition [11] was over 50%.

`CCCCCOc1ccc(CCc2cccc(O)c2C(=O)O)cc1` was tested, and the inhibition [4] was over 50%, the inhibition [11] was over 50% and the inhibition [14] was “Active”.

For `CCCCCCCCCCCCCCCc1ccccc1C(=O)O`, the inhibition [4] was over 50% and the inhibition [11] was over 50%.

With `COCCOc1ccc(CCc2cccc(O)c2C(=O)O)cc1` the inhibition [2] was “Active”.

Work on `CCCCCCCCCCc1cc(O)cc(O)c1C(=O)O` yielded an inhibition [2] of over 76%, an inhibition [3] of under 35% and an inhibition [4] of over 50%. For the same compound, the inhibition [10] was under 35% and the inhibition [11] was over 50%.
